Screens: PubChem BioAssay, several laboratories
S1P1 ag pot: activates or potentiates agonism at human S1P1 receptor. P21453. S1P1 CRE-bla cells, forskolin, beta-lactamase FRET, potentiator mode; S1P1 agonist co-added at EC20, 2 nM; 100% = saturating reference agonist, 0% = basal. activation, % at 9.5 µM. actives 0.57% (n = 56,000). AID 449;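 active = activation above a cutoff set at the mean activation of all tested compounds plus 3 SD, cut at about 54% in these data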;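 note: forskolin at 4 µM as EC80 and the EC20 agonist is SEW2871; 100% = SEW2871 at its EC100 plus forskolin at EC80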
D1 mod: allosterically modulates the human D1 dopamine receptor; actives 5.9% (n = 58,000); P21728; HEK293 D1, CRE-luciferase, dopamine EC30 potentiation; actives deviate in either direction; B-score at 10 µM; AID 641;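 active = luminescence count or its row- and column-corrected plate score outside the 99.7% band of the plate's sample wells, on either side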
M1 antagonist: blocks the rat M1 muscarinic receptor response to acetylcholine. CHO-M1 cells, Fluo-4 calcium, ACh EC80 antagonist mode; active compounds read low. B-score at 10 µM. actives 3.4% (n = 64,000). AID 628;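 active = calcium fluorescence response, raw or row-and-column corrected B-score, differing from the plate sample mean either way at a set confidence level, mostly lower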
Target sequence (P08482 whole entry, looked up): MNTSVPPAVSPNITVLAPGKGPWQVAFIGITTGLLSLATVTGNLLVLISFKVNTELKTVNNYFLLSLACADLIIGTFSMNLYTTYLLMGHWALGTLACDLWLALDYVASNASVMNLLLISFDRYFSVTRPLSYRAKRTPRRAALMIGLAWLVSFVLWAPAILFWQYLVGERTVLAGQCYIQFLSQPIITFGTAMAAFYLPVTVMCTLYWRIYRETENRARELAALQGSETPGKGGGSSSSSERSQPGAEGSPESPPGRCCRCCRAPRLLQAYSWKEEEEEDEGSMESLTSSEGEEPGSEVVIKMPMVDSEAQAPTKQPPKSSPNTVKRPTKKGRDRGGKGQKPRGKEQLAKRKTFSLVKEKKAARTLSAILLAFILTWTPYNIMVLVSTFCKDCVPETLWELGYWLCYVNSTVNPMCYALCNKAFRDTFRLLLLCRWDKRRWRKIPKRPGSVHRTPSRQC
M1 agonist: activates the M1 muscarinic receptor | CHO-M1 cells, Fluo-4 calcium fluorescence, agonist mode; active compounds read high | B-score at 10 µM | actives 3% (n = 64,000);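 active = fluorescence rise, raw or as B-score row- and column-corrected plate score, outside the 99.7% band of its plate's samples, either direction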
S1P3 ag: S1P3 (human) receptor agonism; Q99500; actives 0.1% (n = 60,000); S1P3 NFAT-BLA reporter cells, FRET ratio; relative to 1 µM S1P, basal subtracted; activation, % at 4.5 µM; AID 373;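 active = activation above the screen-wide mean plus 3 SD, cut at about 4.5% in these data, passing the limit was not always enough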
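material = human S1P3 NFAT-BLA reporter CHO cells | schedule = 4 h compound at 37 °C, 2 h substrate at RT | measured by = fluorescent BLA substrate, ex 405 nm, em 460/535 nm ratio | controls = 1 µM S1P reference | replication = primary once, confirmation triplicate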
Numbers without * were called inactive; nt = no result given. Sampled rows, rich in hits. Any-hit rate of the full collection: about 11%.

SMILES | S1P1 ag pot | D1 mod | M1 antagonist | M1 agonist | S1P3 ag
CC(=O)c1c(C)[nH]c(C(=O)OCC(=O)Nc2cc(C(F)(F)F)ccc2N2CCOCC2)c1C | -23 | 0.74 | -0.49 | 0.57 | -1
COC(=O)c1c(NC(C)=O)sc2c1CCCC2 | -26 | 5.5* | 0.2 | 0.047 | 0
Cc1ccc(C(C)C)c(OCC(O)CN2CC(C)OC(C)C2)c1 (centres undefined) | -5 | -3.5* | -0.041 | 0.14 | 0
Cc1ccc(-c2cc(-c3ccc(Cl)cc3)c(C#N)c(N)n2)o1 | -216 | 4.1 | 2.4e-06 | -0.0047 | 5.9*
CC(C)c1ccc(OCC(O)CN2CCN(c3ccccc3)CC2)cc1 (centres undefined) | -2 | -4.5* | -1.7 | 0.27 | 0
O=C(c1ccco1)N1CCN(C(=O)C2CCN(S(=O)(=O)Cc3ccccc3)CC2)CC1 | -9 | 0.54 | -0.9 | -0.025 | 1
COc1ccccc1CC1(C)NC(=O)N(CC(=O)N2CC(C)OC(C)C2)C1=O (centres undefined) | nt | -0.48 | 1.4 | -0.53 | nt
O=C1CC(C(=O)N2CCOCC2)C2(CCCC2)O1 (centres undefined) | -26 | -0.64 | -0.045 | -0.012 | -2
Cc1nc(NC2=NCN(Cc3ccco3)CN2)nc2ccccc12 | -22 | -0.29 | -2.9* | -0.055 | -2
N#CCCS(=O)(=O)c1nnnn1-c1ccccc1 | 70* | 0.29 | 0.51 | 0.31 | -1
COc1ccc(N=c2scc(-c3ccc(S(=O)(=O)N4CCOCC4)cc3)n2CCCO)cc1 | 101* | -0.034 | 0.89 | -1.7 | -2
O=C(On1c(-c2ccccc2)nc2ccccc2c1=O)c1ccco1 | nt | -3.4* | nt | nt | nt
CCOC(=O)c1oc2c(CN3CCN(C)CC3)c(O)ccc2c(=O)c1-c1ccccc1OC | -29 | 1.7 | 0.81* | 0.87 | 0
Cc1cc(C(=O)CN2C(=O)c3ccccc3S2(=O)=O)c(C)n1-c1ccccc1 | 40 | -5* | 0.022 | -0.7 | 0
c1ccc(Sc2nc(N3CCCCC3)nc(N3CCCCC3)n2)nc1 | nt | 0.35 | 2.1* | 0.48 | nt
COC(=O)c1ccccc1NC(=O)C1COc2ccccc2O1 (centres undefined) | 10 | nt | -0.067 | 0.5 | 1
CS(=O)(=O)N(CC(=O)Nc1cccc(F)c1)Cc1ccccc1 | nt | -0.66 | -0.58 | -0.15 | -1
CCCCCn1c(=NC(C)=O)c(C#N)cc2c(=O)n3ccccc3nc21 | -28 | 1.3 | -0.19 | 1.3 | 1
C=CCNC(=O)NS(=O)(=O)c1ccc(C)cc1 | -4 | -1.2 | -0.45 | 0.74 | 0
O=C(CN1C(=O)NC2(CCCc3ccccc32)C1=O)N1CCN(C(=O)c2ccco2)CC1 (centres undefined) | 3 | 0.037 | -0.066 | 0.38 | 0
CCOc1ccc(-c2cn(CCC#N)cn2)cc1 | 4 | 0.062 | 2.1* | 1.1 | 0
O=C(O)CCn1c(-c2ccccc2)cc2c1CCCC2=O | 5 | nt | 0.72* | 0.45 | 0
COC(=O)C1=C2SC(C)C(=O)N2C(N)=C(C#N)C1c1ccc(OC)c(OC)c1 (centres undefined) | -21 | -0.14 | 0.42 | -0.74 | -1
Cc1nc(NC2=NCN(CCc3ccccc3)CN2)nc2ccccc12 | -14 | nt | -9* | 0.14 | -2
CCc1nnc(NC(=O)c2cc3c(s2)CCCCC3)s1 | nt | -2.4* | 0.64 | -0.27 | nt
SMILES | S1P1 ag pot | D1 mod | M1 antagonist | M1 agonist | S1P3 ag
CC1CCCCN1Cc1nc2c(c(=O)n(C)c(=O)n2C)n1Cc1cccc2ccccc12 (centres undefined) | -10 | 0.01 | 0.64 | -0.46 | -1
CCCC(=O)NC(C)c1nc2ccccc2n1C(C)C (centres undefined) | 2 | -0.78 | -0.069 | -0.33 | 0
COn1c(=O)c(-c2ccc(Cl)cc2)[n+]([O-])c2ccccc21 | -12 | 0.48 | -0.17 | -0.23 | -1
CCCn1nc(NC(=O)c2cccs2)c2cc3cc(OC)ccc3nc21 | -4 | 0.18 | -1.4 | 3.6* | 1
Cc1[nH]nc2c1C(c1ccc3c(c1)OCO3)C(C#N)=C(N)O2 (centres undefined) | 4 | nt | nt | nt | -1
CNC(=O)CC(C(=O)O)c1ccc(OCC(C)C)cc1 (centres undefined) | -12 | -0.036 | 1.1 | -0.28 | -1
CCOC(=O)N1CCN(C(=O)CSc2nnc(Cc3ccccc3)o2)CC1 | -8 | -0.95 | 0.28 | -2.4 | 0
CCC(C(=O)N1CCc2ccccc2C1)n1nc(C)n2c(cc3occc32)c1=O (centres undefined) | 4 | -0.13 | -0.3 | 0.095 | 0
COc1ccc(-c2nnc(SC(C)C(=O)Nc3cccc(Cl)c3)o2)cc1 (centres undefined) | 21 | -0.34 | 0.0051 | -0.59 | 0
O=S(=O)(Nc1cccnc1)c1cccs1 | -1 | 0.041 | 2.4* | 0.068 | 0
Cc1cc(C(=O)CN2C(=O)C3CC=CCC3C2=O)c(C)n1-c1ccccc1 (centres undefined) | 1 | -3.6* | -0.065 | -0.77 | 0
Cc1cccc(NC(=O)C2CC(O)CN2C(=O)OCc2ccccc2)c1 (centres undefined) | -6 | -3.9* | 0.048 | 0.37 | -1
CCn1ncc(C2=NOC(C(=O)Nc3c(C)nn(Cc4ccc(F)cc4)c3C)C2)c1C (centres undefined) | -21 | -1.7 | -0.18 | -2.5* | 1
Cc1ccc(/C=c2\sc3nc(-c4ccccc4Br)nn3c2=O)o1 | -6 | 0.55 | -0.48 | -2.4 | -1
CCc1ccc(S(=O)(=O)NCCc2csc(-c3ccccc3)n2)s1 | 65* | -0.38 | -0.59 | -1.9 | 0
Cc1oc2cc(O)cc(O)c2c(=O)c1-c1ccc2c(c1)OCCCO2 | 93* | 0.57 | 0.45 | -0.89 | -1
CC1(C)CC(C#N)(N2CCOCC2)CCO1 (centres undefined) | -4 | -0.66 | 0.95 | 0.0026 | 0
O=C(Cn1c(-c2ccccc2)noc1=O)NCc1ccccc1 | -2 | -0.0061 | -0.077 | 0.19 | 0
CC1CCCC(C)N1C(=O)CSc1nnnn1Cc1ccccc1 (centres undefined) | 8 | 6.1* | -0.57 | 0.48 | 0
O=C(OCn1nnc2ccccc2c1=O)C1COc2ccccc2O1 (centres undefined) | -20 | 0.011 | -0.63 | -0.62 | 0
CCOc1ccc(N(CC(=O)NC2CCCC2)S(=O)(=O)c2c(C)[nH]c(=O)[nH]c2=O)cc1 | -28 | -0.91 | 0.13 | 0.7 | -1
O=C(Nc1cccnc1N1CCOCC1)c1cc2ccccc2oc1=O | nt | 4.2* | -0.072 | 0.45 | nt
CN(C)C=Nc1ccc2nn(-c3ccccc3)nc2c1 | 1 | -2.5* | -1.2 | -1.3 | 0
CCCCCSc1nc2c(c(=O)[nH]c(=O)n2C)n1CC | -34 | 9* | 0.22 | 0.3 | -1
Cc1nnc(SCC(=O)N2CCC(c3noc4ccc(F)cc34)CC2)s1 | 69* | -1.8 | -0.22 | -0.0085 | 0
CCCCn1cnc2c(c1=O)c1nc3ccccc3nc1n2Cc1ccc2c(c1)OCO2 | -5 | 0.79 | 0.32 | 0.008 | 0
CCOC(=O)c1oc2ccccc2c1CSc1nnnn1-c1ccc(C)cc1 | -3 | 1.2 | 0.76 | 0.38 | 3
C=CCOc1ccccc1/C=c1\sc2nc(-c3oc4ccccc4c3C)nn2c1=O | nt | -0.055 | -0.28 | 5.2* | -1
CSc1ccccc1NC(=O)c1cccnc1 | 4 | -0.2 | 0.036 | 0.36 | 1
